In general, MIC refers to the lowest concentration that inhibits growth of the organism. As a reminder, the ED50 is the dose that gives a 50% effect, or the effect in half of the subjects. A higher ED50 goes with a need for a large dose.

Experiment [1] has as its system Aspergillus fumigatus. The experiment is described as follows: In vitro antifungal activity against Aspergillus fumigatus 8004 by broth microdilution method. The experiment is classed as functional. A digest of the protocol: (§1)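 Broth microdilution run to NCCLS M27-A guidelines. MIC read per that standard.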
Background: Broth dilution looks for growth in wells or tubes with falling amounts of substance.

For experiment [2], the system named is Aspergillus fumigatus. Briefly: In vitro antifungal activity against Aspergillus fumigatus FP1305 by broth microdilution method. The experiment is classed as functional. In outline:
as §1

For experiment [3], the system named is Candida albicans. The experiment is described as follows: In vitro antifungal activity against Candida albicans 13004 by broth microdilution method. Format: functional. A digest of the protocol:
as §1

The test system of experiment [4] is Candida albicans. Briefly: In vitro antifungal activity against Candida albicans FP633 by broth microdilution method. Format: functional. A digest of the protocol:
as §1

Experiment [5] is filed under the species Mus musculus. The experiment is described as follows: Ability to hemolyze ICR mouse RBCs at 1 mg/mL using microtiter red blood cell hemolysis assay.
For experiment [6], the system named is Candida albicans. The experiment is described as follows: In vitro antifungal activity against Candida albicans FP579 by agar dilution method using Sabouraud Dextrose agar. The experiment is classed as functional. In outline: (§2)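 Agar dilution on Sabouraud Dextrose agar. MIC taken as the lowest concentration that inhibits visible growth.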
The test system of experiment [7] is Candida albicans. The experiment is described as follows: In vitro Antifungal activity against Candida albicans FP633 by agar dilution method using Sabouraud Dextrose agar. Format: functional. In outline:
as §2
In general terms: In agar dilution the substance is mixed into plates at graded concentrations.

In experiment [8] the test system is Meyerozyma guilliermondii. The experiment is described as follows: In vitro antifungal activity against Candida guilliermondii FP587 by agar dilution method using Sabouraud Dextrose agar. Format: functional. A digest of the protocol:
as §2

The test system of experiment [9] is Candida parapsilosis. Briefly: In vitro antifungal activity against Candida parapsilosis 15001 by agar dilution method using Sabouraud Dextrose agar. Format: functional. The settings on record: Lodderomyces parapsilosis. A digest of the protocol:
as §2

In experiment [10] the test system is Candida tropicalis. Briefly: In vitro antifungal activity against Candida tropicalis 8001 by agar dilution method using Sabouraud Dextrose agar. Format: functional. In outline: as §2
Experiment [11] has as its system Mus musculus. Briefly: Compound was evaluated in vivo for antifungal activity and efficacy in disseminated murine candidiasis was determined. Format: functional.

Structures are written as SMILES. Converted amounts (≈) assume the structure as drawn. Numbered stars: 1 amine (or outer) side, 2 acyl side, 3 side chain; on linkers, the order of the positions; unused ones are H or OH. Bridge positions count the residues as written; N and C are the ends. Square brackets hold non-standard residues; d marks the D form. Peptide text beside a SMILES is read from it. ξ: configuration not given here. X2 = O=C(CCC(=O)N1CCNCC1)Nc1cc(C[C@H](N[*:1])C(=O)[*:2])ccc1O; X3 = O=C(O)CCC(=O)Nc1cc(C[C@H](N[*:1])C(=O)[*:2])ccc1O; Gln(3R-OH) = NC(=O)C[C@@H](O)[C@H](N)C(=O)O; X1 = CCCCCCCCCCCCC[C@H](CC(=O)[*:1])O[*:2]; Pro(3S-OH) = O=C(O)[C@H]1NCC[C@@H]1O; Hyp = O=C(O)[C@@H]1C[C@@H](O)CN1; Orn = NCCC[C@H](N)C(=O)O; ξA = CC(N)C(=O)O

Regarding `CCCCCCCCCCCCC[C@H](CC(=O)N[C@@H](C(=O)N[C@H](C)C(=O)N[C@@H](Cc1ccc(O)c(NC(=O)[C@H](N)CO)c1)C(=O)N[C@H](C(=O)N1C[C@H](O)C[C@H]1C(=O)N[C@@H](C(=O)N[C@H](C(=O)N1CC[C@H](O)[C@H]1C(=O)N[C@H](C(=O)NCC(=O)N[C@@H](C(N)=O)[C@@H](C)O)[C@H](O)CC(N)=O)[C@@H](C)O)[C@@H](C)O)C(C)C)[C@@H](C)O)OC(=O)[C@@H](C)CCCN`, the MIC is 2 µg/mL (≈ 1.21 µM) in experiment [1], 0.5 µg/mL (≈ 0.303 µM) in [2], 2 µg/mL (≈ 1.21 µM) in experiment [3] and 1 µg/mL (≈ 0.605 µM) in experiment [4]. The same compound had a Hemolytic activity in experiment [5] of 84%.
For `CCCCCCCCCCCCC[C@H](CC(=O)N[C@@H](C(=O)N[C@H](C)C(=O)N[C@@H](Cc1ccc(O)c(Cl)c1)C(=O)N[C@H](C(=O)N1C[C@H](O)C[C@H]1C(=O)N[C@@H](C(=O)N[C@H](C(=O)N1CC[C@H](O)[C@H]1C(=O)N[C@H](C(=O)NCC(=O)N[C@@H](C(N)=O)[C@@H](C)O)[C@H](O)CC(N)=O)[C@@H](C)O)[C@@H](C)O)C(C)C)[C@@H](C)O)OC(=O)[C@@H](C)CCCN`, the MIC in [6] came to 0.78 µg/mL (≈ 0.492 µM); in experiment [7] it was 0.39 µg/mL (≈ 0.246 µM); in [8] it was 0.78 µg/mL (≈ 0.492 µM); in experiment [9] it was 0.78 µg/mL (≈ 0.492 µM); in experiment [10], 0.78 µg/mL (≈ 0.492 µM); in experiment [10] (Candida tropicalis, read-out: MIC), 0.78 µg/mL (≈ 0.492 µM). The same compound registered a Hemolytic activity in experiment [5] of 97%.
For the compound `CCCCCCCCCCCCC[C@H](CC(=O)N[C@@H](C(=O)N[C@H](C)C(=O)N[C@@H](Cc1ccc(O)c(NC(=O)[C@H](N)Cc2c[nH]cn2)c1)C(=O)N[C@H](C(=O)N1C[C@H](O)C[C@H]1C(=O)N[C@@H](C(=O)N[C@H](C(=O)N1CC[C@H](O)[C@H]1C(=O)N[C@H](C(=O)NCC(=O)N[C@@H](C(N)=O)[C@@H](C)O)[C@H](O)CC(N)=O)[C@@H](C)O)[C@@H](C)O)C(C)C)[C@@H](C)O)OC(=O)[C@@H](C)CCCN`, the MIC in experiment [1], in [2], in [3] and in [4] was 2 µg/mL (≈ 1.18 µM) throughout. The Hemolytic activity in experiment [5] is given as 65%.
Take `CCCCCCCCCCCCC[C@H](CC(=O)N[C@@H](C(=O)N[C@H](C)C(=O)N[C@@H](Cc1ccc(OCC(=O)NCCCn2ccnc2)cc1)C(=O)N[C@H](C(=O)N1C[C@H](O)C[C@H]1C(=O)N[C@@H](C(=O)N[C@H](C(=O)N1CC[C@H](O)[C@H]1C(=O)N[C@H](C(=O)NCC(=O)N[C@@H](C(N)=O)[C@@H](C)O)[C@H](O)CC(N)=O)[C@@H](C)O)[C@@H](C)O)C(C)C)[C@@H](C)O)OC(=O)[C@@H](C)CCCN.Cl`: the MIC amounted to 2 µg/mL in experiment [1], 1 µg/mL in [2], 2 µg/mL in experiment [3] and 1 µg/mL in [4]. In [5], the Hemolytic activity is 53%.
As for `CCCCCCCCCCCCC[C@@H]1CC(=O)N[C@@H]([C@@H](C)O)C(=O)N[C@@H](C)C(=O)N[C@@H](Cc2ccc(O)c(NC(=O)CCC(=O)O)c2)C(=O)N[C@@H](C(C)C)C(=O)N2C[C@H](O)C[C@H]2C(=O)N[C@@H]([C@@H](C)O)C(=O)N[C@@H]([C@@H](C)O)C(=O)N2CC[C@H](O)[C@H]2C(=O)N[C@@H]([C@H](O)CC(N)=O)C(=O)NCC(=O)N[C@@H]([C@@H](C)O)C(=O)N[C@@H](CCCN)C(=O)O1` (TA[X3]V[Hyp]TT[Pro(3S-OH)][Gln(3R-OH)]GT[Orn]; linker N-C via X1), the MIC in [1] turned out to be 0.5 µg/mL (≈ 0.303 µM); in [2] it was 0.25 µg/mL (≈ 0.152 µM); in experiment [3], 1 µg/mL (≈ 0.606 µM); in experiment [4], 0.5 µg/mL (≈ 0.303 µM). In [5], this compound gave a Hemolytic activity of 79%.
On to `CCCCCCCCCCCCC[C@@H]1CC(=O)N[C@@H]([C@@H](C)O)C(=O)NC(C)C(=O)N[C@@H](Cc2ccc(O)c(NC(=O)CCC(=O)N3CCNCC3)c2)C(=O)N[C@@H](C(C)C)C(=O)N2C[C@H](O)C[C@H]2C(=O)N[C@@H]([C@@H](C)O)C(=O)N[C@@H]([C@@H](C)O)C(=O)N2CC[C@H](O)[C@H]2C(=O)N[C@@H]([C@H](O)CC(N)=O)C(=O)NCC(=O)N[C@@H]([C@@H](C)O)C(=O)N[C@@H](CCCN)C(=O)O1` (stereo partly drawn) (T[ξA][X2]V[Hyp]TT[Pro(3S-OH)][Gln(3R-OH)]GT[Orn]; linker N-C via X1), for which the MIC in experiment [1] turned out to be 1 µg/mL (≈ 0.582 µM); in experiment [2], 0.5 µg/mL (≈ 0.291 µM); in experiment [3], 1 µg/mL (≈ 0.582 µM); in experiment [4], 1 µg/mL (≈ 0.582 µM). In addition, in experiment [11], the ED50 is 0.97 mg/kg. In experiment [5], this compound gave a Hemolytic activity of 46%.
On to `C[C@@H]1[C@H](O)[C@@H](C)/C=C/C=C/C=C/C=C/C=C/C=C/C=C/[C@H](O[C@@H]2O[C@H](C)[C@@H](O)[C@H](N)[C@@H]2O)C[C@@H]2O[C@](O)(C[C@@H](O)C[C@@H](O)[C@H](O)CC[C@@H](O)C[C@@H](O)CC(=O)O[C@H]1C)C[C@H](O)[C@H]2C(=O)O` [AMPHOTERICIN B], for which, in experiment [11], the ED50 stood at 0.132 mg/kg.
Compound `OC(Cn1cncn1)(Cn1cncn1)c1ccc(F)cc1F` [FLUCONAZOLE] came in with an ED50 in [11] of more than 20 mg/kg.

Values taken from ChEMBL document CHEMBL1134139, “Synthesis and biological activity of novel macrocyclic antifungals. modification of the tyrosine moiety of the lipopeptidolactone FR901469” (2001).
